High-throughput results (PubChem BioAssay)
Kir21 inh = inhibitors of mouse Kir2.1 inward-rectifier potassium channel | hit rate 0.85% among 310,000 | B-score at 10 µM | P35561 | HEK293-Kir2.1, FluxOR thallium flux fluorescence; active compounds read low;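 active = fluorescence ratio B-score at or below minus 3 SD of library scores, with starting-brightness B-score within 2 SD, cut at about -4.2 in these data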;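 also: channel flux triggered by added potassium and thallium sulfate stimulus; B-score of peak minus minimum fluorescence over baseline after thallium stimulus; more negative B-score means stronger Kir2.1 block with less thallium influx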
KCNK3 block = human KCNK3 channel inhibition, primary screen; B-score at 10 µM; CHO-KCNK3 thallium flux, FluxOR fluorescence; active compounds read low; hit rate 0.84% among 340,000; O14649;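 active = B-score under library mean minus 4 SD, starting fluorescence ratio at most library mean plus 5 SD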;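 also: more negative B-score means stronger inhibition of thallium flux through KCNK3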
Target sequence (O14649 whole entry, looked up): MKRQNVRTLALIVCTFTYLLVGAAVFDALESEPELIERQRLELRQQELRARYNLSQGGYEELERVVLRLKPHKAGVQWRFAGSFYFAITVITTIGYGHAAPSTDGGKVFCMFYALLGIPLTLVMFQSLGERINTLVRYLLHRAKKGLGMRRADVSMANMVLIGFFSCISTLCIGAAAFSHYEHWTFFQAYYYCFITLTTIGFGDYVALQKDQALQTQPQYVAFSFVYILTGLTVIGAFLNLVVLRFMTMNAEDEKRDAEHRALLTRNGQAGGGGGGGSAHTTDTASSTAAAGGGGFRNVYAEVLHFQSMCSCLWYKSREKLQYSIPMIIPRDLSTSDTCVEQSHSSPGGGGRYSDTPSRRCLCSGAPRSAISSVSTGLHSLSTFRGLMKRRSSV
KCNQ1 act = human KCNQ1 channel potentiation or activation. CHO-K1 KCNQ1, thallium flux FluxOR fluorescence; active compounds read high. B-score at 10 µM. hit rate 0.35% among 310,000;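 active = fluorescence ratio B-score, a plate-corrected score, at least three library SD, with initial intensity B-score within 5 SD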
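Assay system: CHO-K1 cells stably expressing KCNQ1; Medium: assay buffer with matched DMSO; Also added: K+/Tl+ depolarizing stimulus; Dosing: single dose; Timing: dye 90 min, compound 20 min, room temperature; Measured by: kinetic FluxOR thallium fluorescence, 10-s 1-Hz baseline, 110-s post-stimulus read; Read-out: peak-minus-minimum fluorescence over initial fluorescence, negative-control normalized, B-scored.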
KCNQ1 block = blocks the human KCNQ1 potassium channel. hit rate 1.3% among 310,000. P51787. B-score at 10 µM. CHO-K1 KCNQ1, FluxOR thallium flux fluorescence; active compounds read high. AID 2642;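 active = compounds whose thallium flux B-score, printed positive for inhibition, exceeds three library SD while starting fluorescence stays within three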;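 also: channel opened by potassium depolarization with thallium stimulus after 20 min compound exposure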
hERG rescue = hERG (human) protection from proarrhythmic block | Q12809 | hit rate 0.51% among 310,000 | CHO-hERG, FluxOR thallium flux, dofetilide IC70 present | activation (rescue from dofetilide block), less the hit threshold, % at 10 µM | AID 1511;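 active = activation above the mean of controls blocked by dofetilide plus 5 SD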;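 also: thallium influx through hERG after potassium depolarization seen as dye fluorescence rise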
KCNK9 block = inhibitors of human KCNK9 two-pore domain potassium channel; B-score at 10 µM; Q9NPC2; HEK293 KCNK9, FluxOR thallium flux fluorescence; active compounds read low; hit rate 1.2% among 310,000;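 active = ratio B-score over 3 SD below the library mean, with starting fluorescence within 5 SD of its mean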;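 also: negative B-score means less thallium flux so channel inhibition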
KCNK9 block conf = human KCNK9 inhibitor confirmation; shares compounds with KCNK9 block; hit rate 43% among 4,900; inhibition, % at 10 µM; HEK293 KCNK9 cells, FluxOR thallium flux fluorescence;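 active = thallium signal inhibited by more than 5 SD of the compound-free buffer control wells, on both duplicate plates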;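 also: 0% = assay buffer control wells without compound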
Kir21 sel = mouse Kir2.1 off-target activity of KCNK9 modulators | Kir2.1 cells, FluxOR thallium flux fluorescence | inhibition, % at 10 µM | hit rate 4% among 4,900 | AID 492993 | shares compounds with KCNK9 block;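 active = thallium signal drop more than 5 SD beyond the mean of the no-compound control wells, seen in both duplicate plates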;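 also: signal is fluorescence rise after thallium addition divided by baseline fluorescence; plate controls were assay buffer only for no effect and full block by chlorpromazine control for full effect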
KCNK9 uninduced = non-induced cell nonspecific activity of KCNK9 modulators; shares compounds with KCNK9 block; non-induced KCNK9-HEK293, FluxOR thallium flux; inhibition, % at 10 µM; hit rate 40% among 4,900; AID 492997;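 active = thallium signal drop beyond 5 SD of the untreated control mean, on both duplicate plates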;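 also: plate controls were buffer only IC0 wells for no effect and SID17386958 at its maximal inhibitory level for full effect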
Active calls of the source: *; i = inactive; . = no result shown. Sampled rows, rich in hits. Any-hit rate of the full collection: about 3.7%.

SMILES	Kir21 inh	KCNK3 block	KCNQ1 act	KCNQ1 block	hERG rescue	KCNK9 block	KCNK9 block conf	Kir21 sel	KCNK9 uninduced
Cc1cc(OCC(=O)Nc2ccc(S(=O)(=O)N3CCN(C)CC3)cc2)ccc1Br	0.81	i	i	i	-9	i	.	.	.
CCc1ccc2oc(=O)cc(CN(C)Cc3ccccc3)c2c1	-0.98	i	i	i	-9	i	.	.	.
Nc1c(C(=O)Nc2ccc(F)cc2)nnn1-c1cccc(C(F)(F)F)c1	1.5	i	i	i	-9	i	.	.	.
O=C(CCS(=O)(=O)c1ccccc1)Nc1ccccc1F	0.88	i	i	i	-13	i	.	.	.
CC(C)[C@H](NC(=O)c1ccccc1)C(=O)OCC(=O)N1CCCc2ccccc21	-0.85	i	i	i	-10	i	.	.	.
Cc1oc(-c2ccccc2Cl)nc1Cn1cccc1C1=NC(c2ccccc2)CO1 (stereo unspecified)	-2	i	i	6*	-6	-13*	54%*	i	52%*
NC(=O)CC(NC(=O)c1ccc(Br)cc1)c1ccc(NC2CCCCCCC2)c([N+](=O)[O-])c1 (stereo unspecified)	0.29	i	i	i	-1	-11*	i	i	33%*
CCc1nnc(SCC(=O)Nc2ccccc2Cl)nc1CC	-0.04	i	i	i	-7	i	.	.	.
COc1ccccc1CNC(=O)CSCc1cnn(-c2ccccc2)c1-n1cccc1	-5.8*	i	i	i	-10	i	i	i	i
C[C@]12CCC[C@H](O1)c1c(cc3c(c1O)C(=O)c1c(O)cc(O)cc1C3=O)O2	0.05	-10*	i	14*	-5	-12*	58%*	i	42%*
Cc1ccc(C)c(N2CCN(C3CCCCC3NS(=O)(=O)c3ccccc3)CC2)c1 (stereo unspecified)	0.68	-12*	i	8*	-7	-16*	52%*	i	31%*
Cc1c(C(=O)CN2CCN(c3ccccc3)CC2)c2ccccc2n1C	0.56	i	i	i	-6	i	i	i	i
CCCOc1ccc(-c2c(=O)n(OCc3ccc([N+](=O)[O-])cc3)c3ccccc3[n+]2[O-])cc1	1.4	i	i	i	-4	-11*	50%*	i	34%*
CCOC(=O)C1CSC2(CCC(c3ccccc3)CC2)N1 (stereo unspecified)	-2.4	i	i	i	-11	i	i	i	i
O=C(OCCCCOC(=O)c1ccccc1)c1ccccc1	-1.1	i	i	i	-8	i	.	.	.
CC(=O)Nc1ccc(NC(=O)C(C)OC(=O)C2CCN(S(=O)(=O)c3ccc4c(c3)OCCO4)CC2)cc1 (stereo unspecified)	0.86	i	i	i	-15	i	.	.	.
Cc1ccc(C)c(N2CCN(CCCc3ccccc3)CC2)c1	-0.18	i	i	i	-3	i	i	i	i
COc1ccc(C(=O)C2CCCN(C(=O)/C=C/c3ccccn3)C2)c(C)c1 (stereo unspecified)	-0.12	i	i	i	-7	i	i	i	i
N=c1n(CCO)c2ccccc2n1Cc1ccc(Cl)cc1	-2.1	i	i	i	-13	i	.	.	.
COc1c(C)cc(Br)cc1C(=O)Nc1cccc(NC(=O)c2ccco2)c1	-0.29	-11*	i	i	-15	-11*	67%*	i	i
Cc1cc(C)n(CC(O)COc2ccccc2Br)n1 (stereo unspecified)	-0.32	i	i	i	-2	i	.	.	.
Cc1nn(CC(=O)NC2(C#N)CCCCC2)c(C)c1[N+](=O)[O-]	.	i	.	.	.	.	.	.	.
COc1ccc(Br)cc1C(=O)Nc1ccccc1-c1ccccc1	2	i	i	i	-3	-10*	52%*	i	42%*
COc1ccc(CCCc2nnc(SCC(=O)Nc3cccc(C)c3)o2)cc1	-0.16	i	i	i	-4	i	i	i	i
COCCN(C(=O)CSc1nnc(-c2cccs2)n1N)c1c(N)n(Cc2ccccc2)c(=O)[nH]c1=O	0.09	i	i	i	-13	i	.	.	.
SMILES	Kir21 inh	KCNK3 block	KCNQ1 act	KCNQ1 block	hERG rescue	KCNK9 block	KCNK9 block conf	Kir21 sel	KCNK9 uninduced
CC1CN(C(=O)N2c3ccccc3Sc3ccccc32)C(C)CC1=O (stereo unspecified)	-0.22	i	i	i	5.3*	-8.1*	30%*	i	29%*
CCC(C)C(=O)Nc1nc(C)c(-c2csc(Nc3cc(Cl)ccc3OC)n2)s1 (stereo unspecified)	-0.33	i	i	i	-12	i	.	.	.
CCOc1ccc(/C=C/C(=O)c2cc(Br)ccc(=O)c2O)cc1	.	i	.	.	.	.	.	.	.
Cc1ccc(/C=N/N2CCN(Cc3cccc4ccccc34)CC2)s1	-0.02	i	i	i	-4	i	i	i	i
O=[N+]([O-])c1ccc(N/N=C/c2ccc(OCc3cccc4ccccc34)cc2)nc1	-0.03	i	i	i	-7	-9.3*	42%*	i	i
COc1ccc(CC2(C)OC(c3ccc(Cl)cc3)=NN2C(C)=O)cc1 (stereo unspecified)	0	i	i	i	-17	i	i	i	i
COc1ccc(-n2c(C)cc(C(=O)Cn3nc(C(=O)O)c4ccccc4c3=O)c2C)cc1	0.16	i	i	i	-7	i	i	i	i
CCCCCC(=O)Nc1ccc(C(=O)COC(=O)Cn2cnc3c2c(=O)n(C)c(=O)n3C)cc1	1	i	i	i	-9	i	.	.	.
O=C(c1ccc2c3c(cccc13)CC2)C1CCCN(Cc2cccnc2)C1 (stereo unspecified)	0.02	i	i	i	-13	i	i	i	i
N/C(CN1CCSCC1)=N\OCc1c(F)cccc1Cl	-0.57	i	i	i	-8	i	.	.	.
O=C(N/N=C/c1cn(-c2cccs2)nc1-c1ccccc1)c1ccccc1Cl	-0.2	i	i	i	-2	-10*	51%*	i	i
CCN(CC)C(=O)c1oc2ccc(S(=O)(=O)N3CC(C)CC(C)C3)cc2c1C (stereo unspecified)	-0.6	i	i	i	-14	i	i	i	i
O=C(Nc1cccnc1)c1ccc(COc2ccccc2Cl)o1	-0.28	i	i	i	-1	i	.	.	.
